# Data published in ChEMBL document CHEMBL3792377, “Synthesis and characterization of a series of chiral alkoxymethyl morpholine analogs as dopamine receptor 4 (D4R) antagonists” (Bioorg Med Chem Lett, 2016).
# Assays:
# Liver microsome [1] = experiment: Drug level in human liver microsomes treated with (S)-2-((6-chloropyridin-2-yloxy)methyl)-4-((6-fluoro-1H-indol-3-yl)methyl)morpholine in presence of NADPH; format: ADME
# Outline: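 Human liver microsomes incubated with compound plus NADPH, alongside a matched no-NADPH incubation; samples profiled for remaining parent and for metabolites formed.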
# Plasma = experiment: Fraction unbound in rat plasma by equilibrium dialysis method; format: ADME, cell-free
# [2] = Fraction unbound in human plasma by equilibrium dialysis method; format: ADME, cell-free
# D(1A) dopamine receptor [3] = biological target: T1, D(1A) dopamine receptor (Homo sapiens, UniProt P21728); experiment: Displacement of [3H]-SCH-23390 from human recombinant dopamine D1 receptor expressed in CHO cells at 10 uM relative to control; format: cell-based
# T1 sequence (P21728 whole entry): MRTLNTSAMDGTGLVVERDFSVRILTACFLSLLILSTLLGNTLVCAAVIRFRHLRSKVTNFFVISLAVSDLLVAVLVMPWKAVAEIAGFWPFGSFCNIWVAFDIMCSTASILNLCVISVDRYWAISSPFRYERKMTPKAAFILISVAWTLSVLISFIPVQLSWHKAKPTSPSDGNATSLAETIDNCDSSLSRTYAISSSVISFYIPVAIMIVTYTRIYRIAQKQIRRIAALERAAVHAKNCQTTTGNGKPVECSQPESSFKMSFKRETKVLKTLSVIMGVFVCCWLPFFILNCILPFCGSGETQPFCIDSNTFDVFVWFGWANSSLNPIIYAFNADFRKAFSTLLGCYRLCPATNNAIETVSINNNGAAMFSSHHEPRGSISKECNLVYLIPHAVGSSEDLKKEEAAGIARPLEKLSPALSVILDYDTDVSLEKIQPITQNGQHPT
# Outline: (§1)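 Off-target dopamine receptor radioligand binding (D1, D2L, D2S, D3, D5), run as a contract assay. Test compound at a single concentration of 10 µM, reported as % inhibition of specific binding, measured in duplicate.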
# D(1B) dopamine receptor [4] = biological target: T2, D(1B) dopamine receptor (Homo sapiens, UniProt P21918); experiment: Displacement of [3H]-SCH-23390 from human recombinant dopamine D5 receptor expressed in CHO cells at 10 uM relative to control; format: cell-based; outline: as §1
# T2 sequence (P21918 whole entry): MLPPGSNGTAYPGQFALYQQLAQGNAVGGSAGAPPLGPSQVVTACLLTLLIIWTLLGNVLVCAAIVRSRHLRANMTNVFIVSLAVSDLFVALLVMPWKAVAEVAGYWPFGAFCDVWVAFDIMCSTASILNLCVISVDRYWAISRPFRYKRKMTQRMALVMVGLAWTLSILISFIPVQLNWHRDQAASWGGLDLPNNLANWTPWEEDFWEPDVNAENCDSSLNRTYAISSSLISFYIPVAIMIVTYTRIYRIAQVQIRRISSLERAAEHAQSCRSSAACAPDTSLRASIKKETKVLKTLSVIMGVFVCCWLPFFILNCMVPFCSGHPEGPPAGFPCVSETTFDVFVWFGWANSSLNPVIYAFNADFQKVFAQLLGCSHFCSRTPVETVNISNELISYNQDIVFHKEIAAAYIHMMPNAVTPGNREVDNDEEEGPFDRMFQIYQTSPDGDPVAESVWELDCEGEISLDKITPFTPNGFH
# D(2) dopamine receptor [5] = biological target: T3, D(2) dopamine receptor (Homo sapiens, UniProt P14416); experiment: Displacement of [3H]-Spiperone from human recombinant dopamine D2S receptor expressed in CHO cells at 10 uM relative to control; format: cell-based; outline: as §1
# T3 sequence (P14416 whole entry): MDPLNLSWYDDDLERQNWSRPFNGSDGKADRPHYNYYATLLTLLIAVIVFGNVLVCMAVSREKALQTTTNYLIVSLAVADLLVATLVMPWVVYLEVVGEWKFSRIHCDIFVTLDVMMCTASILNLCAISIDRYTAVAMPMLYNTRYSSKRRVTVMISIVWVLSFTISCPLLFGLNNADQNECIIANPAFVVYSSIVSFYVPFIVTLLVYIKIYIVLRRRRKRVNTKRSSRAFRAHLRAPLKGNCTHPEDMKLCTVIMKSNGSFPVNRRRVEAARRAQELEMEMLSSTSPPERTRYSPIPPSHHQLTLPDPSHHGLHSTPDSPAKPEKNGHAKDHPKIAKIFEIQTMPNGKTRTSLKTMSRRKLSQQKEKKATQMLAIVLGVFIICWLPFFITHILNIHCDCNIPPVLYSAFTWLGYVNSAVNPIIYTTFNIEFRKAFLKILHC
# [6] = Plasma concentration in rat at 0.25 mg/kg, iv administered through cassette dosing at 0.25 hrs; format: ADME, organism-based
# [7] = Ratio of drug level in brain to plasma in rat at 0.25 mg/kg, iv administered through cassette dosing at 0.25 hrs; format: ADME, organism-based
# [8] = Drug uptake in rat brain at 0.25 mg/kg, iv administered through cassette dosing at 0.25 hrs; format: ADME, organism-based; details: read-out: Drug uptake
# D(4) dopamine receptor = biological target: T4, D(4) dopamine receptor (Homo sapiens, UniProt P21917); experiment: Displacement of [3H]-Spiperone from human recombinant dopamine D4 receptor expressed in CHOK1 cells; format: cell-based, CHO-K1
# T4 sequence (P21917 whole entry): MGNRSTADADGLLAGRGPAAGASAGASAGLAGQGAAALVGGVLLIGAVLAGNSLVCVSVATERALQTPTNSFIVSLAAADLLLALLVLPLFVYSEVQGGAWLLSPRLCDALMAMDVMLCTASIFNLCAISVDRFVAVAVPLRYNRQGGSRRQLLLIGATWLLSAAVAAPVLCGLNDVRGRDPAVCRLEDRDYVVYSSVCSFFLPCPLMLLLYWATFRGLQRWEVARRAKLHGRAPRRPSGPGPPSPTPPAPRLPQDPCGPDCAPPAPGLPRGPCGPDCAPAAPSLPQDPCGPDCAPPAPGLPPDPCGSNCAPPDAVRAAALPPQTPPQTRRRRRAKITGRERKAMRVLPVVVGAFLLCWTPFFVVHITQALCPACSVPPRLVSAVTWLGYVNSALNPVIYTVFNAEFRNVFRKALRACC
# Outline: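 Radioligand binding at human D4 receptor using [3H]-spiperone, run as a contract assay in duplicate. IC50 and Ki were derived from concentration–response data. Single-point values are % inhibition of specific binding at 10 µM test compound.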
# D(3) dopamine receptor [9] = biological target: T5, D(3) dopamine receptor (Homo sapiens, UniProt P35462); experiment: Displacement of [3H]-Spiperone from human recombinant dopamine D3 receptor expressed in CHO cells at 10 uM relative to control; format: cell-based; outline: as §1
# T5 sequence (P35462 whole entry): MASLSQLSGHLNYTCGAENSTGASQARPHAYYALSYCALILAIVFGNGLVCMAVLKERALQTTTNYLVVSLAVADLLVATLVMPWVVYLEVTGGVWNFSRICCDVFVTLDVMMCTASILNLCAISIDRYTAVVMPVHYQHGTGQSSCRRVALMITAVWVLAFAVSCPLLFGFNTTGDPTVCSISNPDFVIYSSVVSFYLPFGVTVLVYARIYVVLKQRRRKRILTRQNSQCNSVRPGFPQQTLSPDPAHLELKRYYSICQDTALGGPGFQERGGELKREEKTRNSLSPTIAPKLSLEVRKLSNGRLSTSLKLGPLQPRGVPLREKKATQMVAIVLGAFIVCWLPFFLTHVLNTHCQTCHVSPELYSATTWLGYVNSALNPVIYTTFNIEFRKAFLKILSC
# D(2) dopamine receptor [10] = biological target: T3, D(2) dopamine receptor; experiment: Displacement of [3H]-Spiperone from human recombinant dopamine D2L receptor expressed in CHO cells at 10 uM relative to control; format: cell-based; outline: as §1
# D(3) dopamine receptor [11] = biological target: T5, D(3) dopamine receptor; experiment: Displacement of [3H]-Spiperone from human recombinant dopamine D3 receptor expressed in CHO cells; format: cell-based
# D(1A) dopamine receptor [12] = biological target: T1, D(1A) dopamine receptor; experiment: Displacement of [3H]-SCH-23390 from human recombinant dopamine D1 receptor expressed in CHO cells; format: cell-based
# D(1B) dopamine receptor [13] = biological target: T2, D(1B) dopamine receptor; experiment: Displacement of [3H]-SCH-23390 from human recombinant dopamine D5 receptor expressed in CHO cells; format: cell-based
# D(2) dopamine receptor [14] = biological target: T3, D(2) dopamine receptor; experiment: Displacement of [3H]-Spiperone from human recombinant dopamine D2L receptor expressed in CHO cells; format: cell-based
# Homo sapiens [15] = species: Homo sapiens; experiment: Selectivity ratio of Ki for human recombinant dopamine D2L receptor to Ki for human recombinant dopamine D4 receptor
# Homo sapiens [16] = species: Homo sapiens; experiment: Selectivity ratio of Ki for human recombinant dopamine D2S receptor to Ki for human recombinant dopamine D4 receptor
# D(2) dopamine receptor [17] = biological target: T3, D(2) dopamine receptor; experiment: Displacement of [3H]-Spiperone from human recombinant dopamine D2S receptor expressed in CHO cells; format: cell-based
# Homo sapiens [18] = species: Homo sapiens; experiment: Selectivity ratio of Ki for human recombinant dopamine D5 receptor to Ki for human recombinant dopamine D4 receptor
# [19] = biological target: Dopamine receptors; D3 & D4 (Homo sapiens) (UniProt P35462+P21917); experiment: Selectivity ratio of Ki for human recombinant dopamine D3 receptor to Ki for human recombinant dopamine D4 receptor
# Chain of Dopamine receptors; D3 & D4 (Homo sapiens) (P35462 whole entry, looked up, one chain of several): as the sequence (P35462 whole entry) above
# Homo sapiens [20] = species: Homo sapiens; experiment: Selectivity ratio of Ki for human recombinant dopamine D1 receptor to Ki for human recombinant dopamine D4 receptor
# D(3) dopamine receptor [21] = biological target: T5, D(3) dopamine receptor; details: CHO, 1 uM
# Liver microsome [22] = experiment: Metabolic stability in rat liver microsomes in absence of NADPH; format: ADME
# D(1B) dopamine receptor [23] = biological target: T2, D(1B) dopamine receptor; details: CHO, 1 uM
# D(2) dopamine receptor [24] = biological target: T3, D(2) dopamine receptor; details: CHO, 1 uM
# Liver microsome [25] = experiment: Metabolic stability in human liver microsomes in absence of NADPH; format: ADME
# D(2) dopamine receptor [26] = biological target: T3, D(2) dopamine receptor; details: CHO, 1 uM; remark: listed apart in the source
# Liver microsome [27] = experiment: Drug metabolism in human liver microsomes assessed as (S)-2-((6-chloropyridin-2-yloxy)methyl)morpholine formation in presence of NADPH; format: ADME
# Liver microsome [28] = experiment: Drug metabolism in rat liver microsomes assessed as oxidative dealkylated metabolite formation in presence of NADPH; format: ADME
# D(1A) dopamine receptor [29] = biological target: T1, D(1A) dopamine receptor; details: CHO, 1 uM
Structure (SMILES),Fu (Plasma),Fu [2],inhibition (D(2) dopamine receptor [5]),concentration at 0.25 h [6],Kp [7],concentration at 0.25 h [8],IC50 (D(4) dopamine receptor),Ki (D(4) dopamine receptor),Ki (D(3) dopamine receptor [11]),Ki (D(1A) dopamine receptor [12]),Ki (D(1B) dopamine receptor [13]),Ki (D(2) dopamine receptor [14]),Ratio Ki (Homo sapiens [15]),Ratio Ki (Homo sapiens [16]),Ki (D(2) dopamine receptor [17]),Ratio Ki (Homo sapiens [18]),Ratio Ki [19],Ratio Ki (Homo sapiens [20]),further results
Clc1cccc(OC[C@@H]2CNCCO2)n1,–,–,–,–,–,–,–,–,–,–,–,–,–,–,–,–,–,–,Drug metabolism (Liver microsome [1]): metabolite_detected
Clc1ccc2c(CN3CCO[C@H](COc4ccccc4)C3)c[nH]c2c1,0.01,0.006,93%,0.0748 µg/mL,3.29,246 ng/g,0.008 µM,0.0022 µM,–,–,–,–,–,–,–,–,–,–,inhibition (D(1A) dopamine receptor [3]): < 50%; inhibition (D(1B) dopamine receptor [4]): < 50%; inhibition (D(3) dopamine receptor [9]): 70%; inhibition (D(2) dopamine receptor [10]): 94%
Cc1ccc(CN2CCO[C@H](CSc3ccccc3)C2)cc1C,0.004,0.001,< 50%,0.0231 µg/mL,5.73,132 ng/g,0.027 µM,0.0074 µM,> 10 µM,> 10 µM,> 10 µM,> 10 µM,> 1000,> 1000,> 10 µM,> 1000,> 1000,> 1000,–
Clc1ccc(CN2CCO[C@H](CSc3ccccc3)C2)cc1,0.005,0.008,< 50%,0.0261 µg/mL,5.03,131 ng/g,0.034 µM,0.0094 µM,> 10 µM,> 10 µM,> 10 µM,> 10 µM,> 1000,> 1000,> 10 µM,> 1000,> 1000,> 1000,–
Fc1ccc2c(CN3CCO[C@H](COc4cccc(Cl)n4)C3)c[nH]c2c1,0.016,0.015,< 50%,–,–,–,0.0119 µM,0.0033 µM,> 10 µM,> 10 µM,> 10 µM,> 10 µM,> 1000,> 1000,> 10 µM,> 1000,> 1000,> 1000,inhibition (D(3) dopamine receptor [21]): < 10%; Stability (Liver microsome [22]): Stable; inhibition (D(1B) dopamine receptor [23]): < 10%; inhibition (D(2) dopamine receptor [24]): < 10%; Stability (Liver microsome [25]): Stable; inhibition (D(2) dopamine receptor [26]): < 10%; Drug metabolism (Liver microsome [27]): metabolite_detected; Drug metabolism (Liver microsome [28]): metabolite_detected; inhibition (D(1A) dopamine receptor [29]): < 10%
